Format in all cases: cell-based
Assay [1] has as its target T1, Retinoic acid receptor RXR-beta (Homo sapiens, UniProt P28702).
T1 sequence (P28702 whole entry): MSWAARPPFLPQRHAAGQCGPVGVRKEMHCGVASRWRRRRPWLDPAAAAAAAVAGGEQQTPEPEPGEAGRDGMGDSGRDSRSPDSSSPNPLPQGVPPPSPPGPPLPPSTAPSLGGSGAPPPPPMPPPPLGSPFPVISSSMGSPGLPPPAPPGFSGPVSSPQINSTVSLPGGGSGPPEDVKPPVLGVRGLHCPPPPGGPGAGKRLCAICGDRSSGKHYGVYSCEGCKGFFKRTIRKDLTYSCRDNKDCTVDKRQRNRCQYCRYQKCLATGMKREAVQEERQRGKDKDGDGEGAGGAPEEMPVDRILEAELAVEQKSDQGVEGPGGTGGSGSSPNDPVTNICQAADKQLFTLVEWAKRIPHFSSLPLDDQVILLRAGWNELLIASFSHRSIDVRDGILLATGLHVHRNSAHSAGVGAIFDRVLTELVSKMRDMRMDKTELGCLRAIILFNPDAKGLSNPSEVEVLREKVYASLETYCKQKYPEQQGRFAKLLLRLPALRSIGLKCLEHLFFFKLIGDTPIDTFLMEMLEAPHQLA
Briefly: Agonist activity at Gal4-LBD fused RXRbeta (unknown origin) expressed in HEK293T cells after 14 to 16 hrs by dual-Glo luciferase assay. An outline of the steps:
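Gal4-hybrid RXRα/β/γ reporter gene assays in HEK293T cells. Fold activation is the maximal fold activation versus 0.1% DMSO.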

The target in assay [2] is T2, Retinoic acid receptor beta (Homo sapiens) (UniProt P10826).
T2 sequence (whole entry): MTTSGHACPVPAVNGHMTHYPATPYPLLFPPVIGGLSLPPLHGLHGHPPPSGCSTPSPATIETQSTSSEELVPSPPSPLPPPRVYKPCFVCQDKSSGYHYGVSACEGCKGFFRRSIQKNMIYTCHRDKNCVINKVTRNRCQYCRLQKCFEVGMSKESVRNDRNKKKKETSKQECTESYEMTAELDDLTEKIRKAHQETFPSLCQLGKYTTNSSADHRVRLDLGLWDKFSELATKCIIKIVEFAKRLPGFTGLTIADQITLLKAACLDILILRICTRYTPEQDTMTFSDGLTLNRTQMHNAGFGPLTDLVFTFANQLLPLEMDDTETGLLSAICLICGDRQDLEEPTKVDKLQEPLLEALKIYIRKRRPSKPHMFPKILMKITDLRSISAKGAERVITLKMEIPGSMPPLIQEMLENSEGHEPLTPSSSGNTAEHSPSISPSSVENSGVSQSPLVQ
The experiment in a line: Agonist activity at Gal4-LBD fused RARbeta (unknown origin) expressed in HEK293T cells at 10 uM after 14 to 16 hrs by dual-Glo luciferase assay. An outline of the steps: (§1)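 Gal4-hybrid reporter gene selectivity panel of related nuclear receptors (PPARα/β/γ, RARα/β/γ) in HEK293T cells. Activity is read as mean fold activation versus 0.1% DMSO vehicle, n ≥ 2.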

Assay [3] concerns the target T3, Retinoic acid receptor alpha (Homo sapiens) (UniProt P10276).
T3 sequence (whole entry): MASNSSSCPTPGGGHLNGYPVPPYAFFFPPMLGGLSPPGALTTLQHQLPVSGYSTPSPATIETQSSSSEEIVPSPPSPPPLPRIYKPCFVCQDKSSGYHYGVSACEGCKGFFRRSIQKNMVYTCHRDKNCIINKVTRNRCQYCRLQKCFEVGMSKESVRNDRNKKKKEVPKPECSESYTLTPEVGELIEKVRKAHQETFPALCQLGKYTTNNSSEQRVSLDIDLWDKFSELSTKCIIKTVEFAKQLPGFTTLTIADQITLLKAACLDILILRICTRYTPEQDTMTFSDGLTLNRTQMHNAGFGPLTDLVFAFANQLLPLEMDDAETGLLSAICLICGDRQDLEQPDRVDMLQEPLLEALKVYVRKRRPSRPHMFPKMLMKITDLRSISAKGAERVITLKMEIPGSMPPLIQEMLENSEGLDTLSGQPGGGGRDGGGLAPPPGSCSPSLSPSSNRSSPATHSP
Briefly: Agonist activity at Gal4-LBD fused RARalpha (unknown origin) expressed in HEK293T cells at 10 uM after 14 to 16 hrs by dual-Glo luciferase assay. An outline of the steps:
as §1

Assay [4] concerns the target T4, Peroxisome proliferator-activated receptor alpha (Homo sapiens) (UniProt Q07869).
T4 sequence (whole entry): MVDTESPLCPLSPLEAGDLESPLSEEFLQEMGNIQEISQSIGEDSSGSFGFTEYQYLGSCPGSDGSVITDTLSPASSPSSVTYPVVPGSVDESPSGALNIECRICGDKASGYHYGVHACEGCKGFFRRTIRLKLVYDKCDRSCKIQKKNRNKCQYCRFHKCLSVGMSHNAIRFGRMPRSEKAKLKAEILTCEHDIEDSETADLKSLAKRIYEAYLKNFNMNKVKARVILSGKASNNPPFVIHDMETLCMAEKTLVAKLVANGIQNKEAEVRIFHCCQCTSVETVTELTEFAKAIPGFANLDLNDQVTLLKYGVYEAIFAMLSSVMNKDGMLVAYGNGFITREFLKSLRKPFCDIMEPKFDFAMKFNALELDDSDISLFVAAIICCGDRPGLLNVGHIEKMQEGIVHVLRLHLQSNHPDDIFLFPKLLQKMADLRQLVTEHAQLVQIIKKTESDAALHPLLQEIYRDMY
Briefly: Agonist activity at Gal4-LBD fused PPARalpha (unknown origin) expressed in HEK293T cells at 10 uM after 14 to 16 hrs by dual-Glo luciferase assay. An outline of the steps: as §1

For assay [5], the target named is T5, Peroxisome proliferator-activated receptor gamma (Homo sapiens) (UniProt P37231).
T5 sequence (whole entry): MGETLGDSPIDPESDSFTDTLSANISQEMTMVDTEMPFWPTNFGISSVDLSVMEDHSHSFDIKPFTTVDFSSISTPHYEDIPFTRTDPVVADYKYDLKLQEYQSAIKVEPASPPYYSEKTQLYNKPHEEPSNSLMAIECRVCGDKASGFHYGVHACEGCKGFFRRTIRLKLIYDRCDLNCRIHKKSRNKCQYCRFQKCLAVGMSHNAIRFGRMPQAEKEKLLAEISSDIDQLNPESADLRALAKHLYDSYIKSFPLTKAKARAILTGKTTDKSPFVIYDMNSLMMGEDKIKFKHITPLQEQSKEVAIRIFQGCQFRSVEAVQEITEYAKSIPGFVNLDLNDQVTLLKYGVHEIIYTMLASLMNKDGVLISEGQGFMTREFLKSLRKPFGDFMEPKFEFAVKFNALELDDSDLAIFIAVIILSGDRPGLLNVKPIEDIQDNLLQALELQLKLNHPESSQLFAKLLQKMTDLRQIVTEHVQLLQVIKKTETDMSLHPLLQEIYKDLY
The experiment in a line: Agonist activity at Gal4-LBD fused PPARgamma (unknown origin) expressed in HEK293T cells at 10 uM after 14 to 16 hrs by dual-Glo luciferase assay. A digest of the protocol: as §1

Molecules are shown by their SMILES. The source made the active and inactive calls. The calls are words filed in the database; no cut-off is given here.

As a reminder, the EC50 is the concentration at which the effect is half-maximal. A lower EC50 goes with higher potency in that assay.

On to `Cc1cc(-c2cc(C(F)(F)F)cc(C(F)(F)F)c2)ccc1CC(=O)O`, for which it took 0.29 µM to reach a half-maximal effect in assay [1] (EC50). The outcome in assay [2], in assay [3], in assay [4] and in assay [5] was Active.
In assay [1], `Cc1cc(-c2ccc(C(=O)O)cc2)cc(C(C)(C)C)c1` showed an EC50 of 12 µM.
On to `Cc1cc(-c2cc(C(C)(C)C)cc(C(C)(C)C)c2)ccc1C(=O)O`, for which, in assay [1], the EC50 turned out to be 6.6 µM. Also, the outcome in assay [2], in assay [3], in assay [4] and in assay [5] was Active.

These data come from ChEMBL document CHEMBL4304816, “A Novel Biphenyl-based Chemotype of Retinoid X Receptor Ligands Enables Subtype and Heterodimer Preferences” (ACS Med Chem Lett, 2019).
